Assay results published in ChEMBL document CHEMBL1932987, “Straightforward palladium-mediated synthesis and biological evaluation of benzo[j]phenanthridine-7,12-diones as anti-tuberculosis agents” (Eur J Med Chem, 2012).
≈ marks a conversion by molar mass, not a printed value.

System: Mycobacterium tuberculosis
Test: Antimycobacterial activity against multi-drug resistant Mycobacterium tuberculosis LAM-1 after 1 to 6 days by BACTEC 460-TB assay
Assay type: functional
Procedure, shortened: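 Drug-resistant clinical LAM-1 isolate of M.tb. (resistant to isoniazid, rifampicin, rifabutin, prothionamid) tested in the BACTEC 460-TB radiometric system. Growth index read over time and compared with an untreated control and with a 100-fold diluted inoculum to derive MIC99. Isoniazid run in parallel to confirm resistance.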

`Cc1ccc2c3c(cnc2c1)C(=O)c1ccccc1C3=O` gave an MIC99 of 0.71 µM (≈ 0.194 µg/mL).
